Screening results deposited in PubChem by The Scripps Research Institute Molecular Screening Center.
Shown are actives, neighbours in structure and some others; about 1.8% of the full set was active somewhere.
NPY2 pot ag: potentiates or activates human NPY-Y2 receptor; P49146; cells expressing NPY-Y2, potentiator/agonist read-out; activation, % at 3.6 µM; actives 0.45% (n = 220,000); AID 1359; in the data active = activation above about 27%;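 note: cells stimulated with NPY near EC25 plus isoproterenol at EC100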
Target sequence (P49146 whole entry, looked up): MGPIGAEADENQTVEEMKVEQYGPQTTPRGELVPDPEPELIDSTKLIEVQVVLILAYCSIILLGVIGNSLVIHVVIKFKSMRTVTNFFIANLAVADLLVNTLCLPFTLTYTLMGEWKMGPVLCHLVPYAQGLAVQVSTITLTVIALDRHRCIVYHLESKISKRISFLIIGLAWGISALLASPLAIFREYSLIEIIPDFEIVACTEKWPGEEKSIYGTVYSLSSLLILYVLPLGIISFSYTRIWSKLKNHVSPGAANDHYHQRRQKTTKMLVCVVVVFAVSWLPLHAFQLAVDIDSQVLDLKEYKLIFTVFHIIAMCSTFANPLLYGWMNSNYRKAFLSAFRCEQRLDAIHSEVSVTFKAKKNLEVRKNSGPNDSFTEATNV
NPY1 pot ag: potentiators or agonists of human neuropeptide Y receptor Y1. AID 1304. activation, % at 3.6 µM. NPY-Y1 expressing cells, potentiator/agonist activation. actives 0.37% (n = 220,000); in the data active = activation above about 33%, passing the limit was not always enough;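 note: cells stimulated with NPY at EC10 then isoproterenol at EC100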
NPY Y2 blocker: antagonists of human neuropeptide Y receptor Y2. inhibition, % at 2.7 µM. NPY-Y2 expressing cells, antagonist mode. AID 793. P49146. actives 0.99% (n = 140,000); in the data active = inhibition above about 17%
NPY-Y1 antag: NPY-Y1 (human) receptor antagonism. P25929. HEK293-CNG Y1 cells, membrane potential fluorescence; NPY at EC95, then isoproterenol. inhibition, % at 3.6 µM. actives 1% (n = 200,000). AID 1040;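 active = inhibition above the campaign mean inhibition of all tested compounds plus 3 SD, cut at about 20% in these data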
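Material: HEK293 cells co-expressing NPY Y1 receptor and cyclic-nucleotide gated channel. Timing: compound incubation 1 h at room temperature, readout 45 min post-stimulation. Signal: fluorescence, membrane potential probe.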
NPY-Y2 pot conf: confirmation of human NPY-Y2 receptor potentiators or agonists; cell-based NPY-Y2 potentiator/agonist assay; actives 20% (n = 450); shares compounds with NPY2 pot ag; activation, % at 3.6 µM; in the data active = activation above about 33%
NPY-Y1 counter: counter-screen for NPY-Y2 potentiators or agonists: NPY-Y1 potentiators or agonists | activation, % at 3.6 µM | actives 20% (n = 450) | shares compounds with NPY2 pot ag | Y1 HEK293-CNG cells, membrane potential fluorescence; in the data active = activation above about 45%;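 note: cells stimulated with submaximal NPY then isoproterenol with phosphodiesterase inhibitor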
NPY-Y1 ag 2: counter-screen for NPY-Y2 potentiators: agonists of human NPY-Y1; shares compounds with NPY2 pot ag; HEK293 Y1-CNGC, membrane potential fluorescence, agonism; activation, % at 3.6 µM; actives 37% (n = 450);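 active = activation above the mean of DMSO-only control wells plus 3 SD, cut at about 18% in these data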;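 note: cells stimulated with 1 µM isoproterenol plus the PDE inhibitor Ro 20-1724; Y1 agonists lower the membrane potential dye signal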
CNGC inhibitor: counter-screen for NPY-Y2 potentiators: inhibitors of CNG channel activity | shares compounds with NPY2 pot ag | HEK293-CNG parental, isoproterenol cAMP, membrane potential fluorescence | inhibition, % at 3.6 µM | actives 32% (n = 450) | AID 1703;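 active = inhibition above the control-well mean plus 3 SD of those wells, cut at about 22% in these data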
Y2 agonist ctr: counter-screen for NPY-Y2 potentiators: agonists of human NPY-Y2. shares compounds with NPY2 pot ag. HEK293 Y2/CNGC cells, membrane potential fluorescence, agonist mode. activation, % at 3.6 µM. actives 56% (n = 450). AID 1710;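 active = activation above the mean of solvent-only control wells plus 3 SD, cut at about 10% in these data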;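 note: cells stimulated by isoproterenol with no NPY added so direct agonism is tested; agonism lowers probe fluorescence through less cAMP and CNG channel opening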
Hits are given with their value; i = inactive; nt = no result given.

SMILES	NPY2 pot ag	NPY1 pot ag	NPY Y2 blocker	NPY-Y1 antag	NPY-Y2 pot conf	NPY-Y1 counter	NPY-Y1 ag 2	CNGC inhibitor	Y2 agonist ctr
[O-]/[N+](=C/c1cccnc1)c1ccc(Br)cc1	i	i	i	i	nt	nt	nt	nt	nt
CCOC(=O)c1nn(-c2cccc(C)c2)c2nc(-c3ccccc3)c(C#N)c(=O)n12	i	i	i	i	nt	nt	nt	nt	nt
COC(=O)c1sc(N)c(C(=O)OC)c1CSc1nc2sc3c(c2c(=O)n1C)CCC3	i	i	i	i	nt	nt	nt	nt	nt
O=C(/C=C/c1cccc([N+](=O)[O-])c1)NCCSCc1ccc(Cl)cc1	i	i	i	i	nt	nt	nt	nt	nt
Cc1ccc(S(=O)(=O)N2CCCN(S(=O)(=O)c3ccc(C)cc3)CC2)cc1	i	i	i	i	nt	nt	nt	nt	nt
OC(CNc1ccccc1)COc1ccc(OCC(O)CNc2ccccc2)cc1 (stereo not given)	37	i	i	i	43	57	44	44	47
CCC1CCC(NC(=O)Nc2cccc(OC)c2)CC1 (stereo not given)	i	i	nt	i	nt	nt	nt	nt	nt
Cn1c(NC(=O)c2ccccc2F)c(-c2cccs2)c(=O)c2ccccc21	i	i	nt	nt	nt	nt	nt	nt	nt
COC(=O)CSc1nnc(-c2ccc(OC)cc2OC)o1	50	i	i	i	36	61	36	49	25
COc1ccc(/C=C/C(=O)c2c(O)ccc3c(C)cc(=O)oc23)cc1	64	i	i	i	i	i	i	i	i
C=CCn1c(SCc2c(C)noc2C)nc2cc(C(=O)O)ccc2c1=O	i	i	i	i	nt	nt	nt	nt	nt
O=C(c1ccco1)N1CCN(C(=O)c2sccc2-c2ccccc2)CC1	27	i	i	i	i	i	i	i	i
Clc1ccc(OCc2nnc(SCc3nc4ccccc4[nH]3)n2Cc2ccco2)cc1	40	i	i	i	i	i	i	i	14
C=CC[n+]1c(-c2ccc(C)cc2)csc1Nc1c(C)n(C)n(-c2ccccc2)c1=O	i	i	nt	i	nt	nt	nt	nt	nt
FC(F)(F)c1cccc(NC(=S)NNC(=S)Nc2cccc(C(F)(F)F)c2)c1	54	i	nt	nt	i	i	46	44	33
Cc1nc2ccccn2c1-c1ccnc(SCc2ccc(Cl)cc2)n1	49	i	nt	nt	i	i	i	i	i
NC(=O)c1ccc(N2CCN(S(=O)(=O)c3ccccc3)CC2)c([N+](=O)[O-])c1	31	i	nt	i	i	i	i	i	i
